Reference: ChEMBL document CHEMBL1124080, “Potential antitumor agents. 55. 6-Phenylphenanthridine-4-carboxamides: a new class of DNA-intercalating antitumor agents” (J Med Chem, 1988)
Values joined by “and” are separate entries in the source; they are usually repeats but may differ in a detail not shown here. Equal values may be shown once. Active and inactive are the calls of the source.

Key:
[1] = tested on: Lewis lung carcinoma cell line; assay: Optimal dose administered intraperitoneally to mice infected with Lewis lung carcinoma cells(LL) in vivo; type: functional, Mus musculus
[2] = tested on: poly[d(A-T)] and poly[d(G-C)]; assay: Binding constant for poly[d(A-T)] and poly[d(G-C)] by ethidium bromide displacement
[3] = tested on: P388; assay: Optimal dose following i.p. administration on days 1,5 and 9 after inoculation of 10e6 P388 leukemia cells to mice.; type: functional, Mus musculus
In short: (§1)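 Mice inoculated intraperitoneally with 10^6 P388 leukemia cells. Drug given i.p. as a solution in 0.1 mL 30% v/v ethanol/water on days 1, 5 and 9. Optimal dose in mg/kg per day. ILS is the percent increase in lifespan over untreated tumor-bearing controls at that dose; above 20% counted significant. Long-term survival judged at 50 days, groups of six.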

[4] = tested on: P388; assay: The percentage increase in lifespan of compound with P388 tumor bearing controls when treated at optimal dose; type: functional, Mus musculus
In short: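 P388 leukemia: 10^6 cells inoculated intraperitoneally. ILSmax is the percentage lifespan increase over tumor-bearing controls at the optimal dose (mg/kg per day). Groups of six; long-term survivors counted at 50 days; values above 20% considered significant.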

[5] = tested on: L1210; assay: Inhibition of growth of murine leukemia (L1210) cells.; type: functional, cell-based; conditions: Mus musculus
In short: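 Murine leukemia L1210 cells grown in culture with drug for 40 h; IC50 taken as the concentration (nM) giving 50% growth inhibition.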

[6] = tested on: Lewis lung carcinoma cell line; assay: The percentage increase in lifespan of compound with Lewis lung carcinoma tumor bearing controls when treated at OD; Not active; type: functional, cell-based; conditions: Mus musculus
[7] = pKa was evaluated; type: physicochemical
In short: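 pKa determined spectrophotometrically in aqueous solution.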

[8] = tested on: Lewis lung carcinoma cell line; assay: The percentage increase in lifespan of compound with Lewis lung carcinoma tumor bearing controls when treated at OD; type: functional, Mus musculus
In short: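 Lewis lung carcinoma: 10^6 cells inoculated intravenously. ILSmax is the percentage increase in lifespan over tumor-bearing controls at the optimal dose (mg/kg per day). Groups of six; long-term survivors counted at 60 days; values above 40% considered significant.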

[9] = tested on: P388; assay: Optimal dose administered intraperitoneally on days 1,5 and 9 after intraperitoneal inoculation of 10e6 P388 leukemia cells in vivo.; type: functional, Mus musculus; in short: as §1
[10] = tested on: Lewis lung carcinoma cell line; assay: Optimal dose administered intraperitoneally to mice infected with Lewis lung carcinoma cells(LL) in vivo.; type: functional, Mus musculus
[11] = tested on: P388; assay: The percentage increase in lifespan of compound with P388 tumor bearing controls when treated at optimal dose; Not active; type: functional; conditions: Mus musculus; in short: as §1
[12] = tested on: Lewis lung carcinoma cell line; assay: OD administered intraperitoneally to mice infected with Lewis lung carcinoma cells(LL) in vivo; type: functional, Mus musculus

Row | SMILES | OD [1] [mg/kg/day] | Log K [2] | OD [3] [mg/kg/day] | ILSmax [4] [%] | IC50 [5] [nM] | ILSmax [6] | pKa [7] | ILSmax [8] [%] | OD [9] [mg/kg/day] | OD [10] [mg/kg/day] | ILS max [11] | ILS max [6] | ILSmax [11] | OD [12] [mg/kg/day]
1 | CN(C)CCNC(=O)c1cccc2c1nc(-c1ccncc1)c1ccccc12.Cl.Cl | 100 | 6.9 and 7 | 100 | 93 | 14 | inactive |  |  |  |  |  |  |  | 
2 | CN(C)CCNC(=O)c1cccc2c1ncc1ccccc12.Cl.Cl | 150 | 5.9 and 5.61 | 100 | 73 | 2100 |  | 2.95 | 117 |  |  |  |  |  | 
3 | CN(C)CCNC(=O)c1cccc2c1nc(-c1ccccn1)c1ccccc12.Cl | 65 | 5.69 and 5.77 | 65 | 20 | 720 |  |  |  |  |  |  |  |  | 
4 | CN(C)CCNC(=O)c1cccc2c1nc(-c1ccc(F)cc1)c1ccccc12.Cl.Cl | 45 |  | 20 | 63 | 43 |  |  | 45 |  |  |  |  |  | 
5 | COc1ccc(-c2nc3c(C(=O)NCCN(C)C)cccc3c3ccccc23)cc1.Cl.Cl |  |  |  | 22 | 500 | inactive |  |  | 65 | 100 |  |  |  | 
6 | CN(C)CCNC(=O)c1cccc2c1nc(-c1cccnc1)c1ccccc12.Cl.Cl.Cl | 65 | 6.35 and 6.21 | 45 | 104 | 13 |  |  | 93 |  |  |  |  |  | 
7 | Br.Br.CN(C)CCNC(=O)c1cccc2c1nc(-c1ccc(O)cc1)c1ccccc12.Cl.Cl | 65 |  | 65 |  | 370 |  |  |  |  |  | inactive | inactive |  | 
8 | CN(C)CCCNC(=O)c1cccc2c1ncc1ccccc12.Cl.Cl |  | 5.74 and 5.37 | 100 |  | 3590 |  |  |  |  |  |  |  |  | 
9 | CN(C)CCNC(=O)c1cccc2c1nc(-c1ccc(Br)cc1)c1ccccc12 |  | 7.04 and 6.76 | 65 |  | 1010 | inactive |  |  |  | 45 | inactive |  |  | 
10 | CN(C)CCNC(=O)c1cccc2c1nc(-c1ccccc1Cl)c1ccccc12.Cl |  | 6.45 and 6.6 | 45 |  | 2870 |  |  |  |  |  |  |  | inactive | 
11 | CN(C)CCNC(=O)c1cccc2c1nc(-c1cccc(Cl)c1)c1ccccc12.Cl.Cl | 100 | 6.41 and 6.56 | 65 | 88 | 66 |  |  |  |  |  |  |  |  | 
12 | CN(C)CCCCNC(=O)c1cccc2c1ncc1ccccc12.Cl |  | 5.64 and 5.28 |  |  | 3290 |  |  |  | 100 |  |  |  |  | 
13 | CN(C)CCNC(=O)c1cccc2c1nc(-c1ccc(I)cc1)c1ccccc12.Cl.Cl | 65 | 7.33 and 7.23 | 65 |  | 2240 | inactive |  |  |  |  |  |  | inactive | 
14 | CN(C)CCNC(=O)c1cccc2c1nc(-c1ccccc1)c1ccccc12 | 65 | 6.26 and 6.33 | 45 | 92 | 120 |  | 2.75 | 126 |  |  |  |  |  | 
15 | CC(=O)Nc1ccc(-c2nc3c(C(=O)NCCN(C)C)cccc3c3ccccc23)cc1 |  | 6.13 and 6.31 | 30 | 22 | 54 | inactive |  |  |  | 45 |  |  |  | 
16 | CN(C)CCNC(=O)c1cccc2c1nc(-c1ccc(N)cc1)c1ccccc12 |  | 6.29 and 6.57 |  | 27 | 130 | inactive |  |  | 30 | 45 |  |  |  | 
17 | CN(C)CCCCNC(=O)c1cccc2c1nc(-c1ccccc1)c1ccccc12.Cl.Cl | 45 | 6.59 and 6.4 |  |  | 1060 | inactive |  |  | 65 |  | inactive |  |  | 
18 | CN(C)CCNC(=O)c1cccc2c1nc(-c1ccc([N+](=O)[O-])cc1)c1ccccc12 |  | 6.41 and 6.54 |  | 65 | 540 | inactive |  |  | 65 | 65 |  |  |  | 
19 | CN(C)CCNC(=O)c1cccc2c1nc(-c1ccc(Cl)cc1)c1ccccc12 | 65 | 6.26 and 6.24 | 45 | 34 | 410 | inactive | 2.52 |  |  |  |  |  |  | 
20 | CN(C)CCCNC(=O)c1cccc2c1nc(-c1ccccc1)c1ccccc12.Cl.Cl | 65 | 6.5 and 6.11 | 45 | 24 | 1120 | inactive |  |  |  |  |  |  |  | 
21 | CN(C)CCNC(=O)c1cccc2c1nc(-c1ccc(NS(C)(=O)=O)cc1)c1ccccc12.Cl.Cl |  | 6.24 and 6.36 | 30 |  | 350 | inactive |  |  |  |  |  |  | inactive | 20
